# Measured values reported in PubChem BioAssay AID2516 (University of Pittsburgh Molecular Library Screening Center, 2010).
# This is one part of the list. Values without a mark were called inactive.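 Rule for the calls: active = at least 50% inhibition in the glucose-6-phosphate dehydrogenase coupled counterscreen; inconclusive = no clear call, values can overlap the other calls; inactive = inhibition below 50%.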
# Tested on: glucose-6-phosphate dehydrogenase [Leuconostoc mesenteroides]
# Assay: Leuconostoc G6PDH inhibition, confirmation, counter-screen for TbHK1 inhibitor project, biochemical, DPI cherry-picked compounds, single concentration (AID 2516)
# Conditions: purified G6PDH, NADH absorbance, 1 h; at 10 µM; stronger effect = higher value
# Outline: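 System: purified G6PDH enzyme. Amount: enzyme 0.006 mU/µL final. Also added: substrates G6P at 0.2 mM and NAD+ at 0.6 mM, final. Compound dosing: single point, test compound at 10 µM final. Incubation: enzyme reaction for 1 h at room temperature. Technique: absorbance after 50 mM EDTA stop.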
row,SMILES,inhibition
1,O=C(CN1C(=O)C2C3C=CC(C3)C2C1=O)NCCc1ccccc1Cl (centres undefined),-2.31%
2,COc1cccc(/C=N/Nc2ncc(C(F)(F)F)cc2Cl)c1O,-9.42%
3,CC1(C)CC(=O)C=C(NCCCNC2CCCCC2)C1,2.59%
4,COC(=O)C1CCN(CC(N)=O)CC1,-9.01%
